Assay results reported in PubChem BioAssay AID602424 (Sanford-Burnham Center for Chemical Genomics, 2012).
Activity calls are given as the source filed them.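 Rule for the calls: active = IC50 at or below 20 µM; inactive = the rest.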

What follows are compounds tested against Glucose-6-phosphate 1-dehydrogenase (Homo sapiens) (UniProt P11413) (assay: human G6PD enzyme inhibition selectivity, SAR follow-up, selectivity assay for PfG6PD antimalarial inhibitor project, biochemical, fluorescence, dose response, set 4 (AID 602424)). Details: recombinant human G6PD, NADPH-diaphorase-resazurin fluorescence.
Chain of Glucose-6-phosphate 1-dehydrogenase (Homo sapiens) (P11413 whole entry, looked up): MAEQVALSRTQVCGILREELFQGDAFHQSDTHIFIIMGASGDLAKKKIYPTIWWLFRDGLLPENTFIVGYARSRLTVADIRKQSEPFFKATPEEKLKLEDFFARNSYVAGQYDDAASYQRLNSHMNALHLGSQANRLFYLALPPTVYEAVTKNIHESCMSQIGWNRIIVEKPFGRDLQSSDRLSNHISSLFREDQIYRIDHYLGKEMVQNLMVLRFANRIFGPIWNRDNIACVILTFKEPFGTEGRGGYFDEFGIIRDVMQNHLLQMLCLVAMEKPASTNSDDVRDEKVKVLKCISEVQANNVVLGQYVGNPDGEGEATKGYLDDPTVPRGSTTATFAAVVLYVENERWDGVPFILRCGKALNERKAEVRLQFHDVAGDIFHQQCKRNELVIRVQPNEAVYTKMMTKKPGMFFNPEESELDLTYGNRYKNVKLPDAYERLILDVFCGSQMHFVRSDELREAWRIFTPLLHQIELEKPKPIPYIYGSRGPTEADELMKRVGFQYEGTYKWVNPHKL
Method in brief: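 System: human glucose-6-phosphate dehydrogenase enzyme (hG6PD); Technique: resazurin-diaphorase fluorescence, Ex 530 nm, Em 590 nm; Also added: 320 µM glucose-6-phosphate substrate plus 6 µM NADP cofactor; Times: 90 min enzyme reaction at room temperature, in dark; Control set: no-substrate wells as low control; Compound: concentration series with 0.8% DMSO.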

Structure (SMILES) | IC50
CCN1CCC[C@@H]1CNC(=O)c1ccc2c(c1)NC(=O)c1ccc(F)cc1S2 | > 80 µM (inactive)
CCN1CCC[C@@H]1CNC(=O)c1ccc2c(c1)NC(=O)c1cc(F)ccc1S2 | > 80 µM (inactive)
CCCN1CCC(NC(=O)c2ccc3c(c2)NC(=O)c2ccccc2S3)C1 (configuration not stated) | > 80 µM (inactive)
CCN1CCC(NC(=O)c2ccc3c(c2)NC(=O)c2ccccc2S3)C1 (configuration not stated) | > 80 µM (inactive)
CCN1CCC[C@@H]1CNC(=O)c1ccc2c(c1)NC(=O)c1ccccc1N2 | > 80 µM (inactive)
CN1CCC(NC(=O)c2ccc3c(c2)NC(=O)c2ccccc2S3)C1 (configuration not stated) | > 80 µM (inactive)
O=C(NC[C@H]1CCCN1)c1ccc2c(c1)NC(=O)c1ccccc1S2 | > 80 µM (inactive)
O=C(NCC1CCCCN1)c1ccc2c(c1)NC(=O)c1ccccc1S2 (configuration not stated) | > 80 µM (inactive)
CCN1CCC[C@@H]1CNC(=O)c1ccc2c(c1)NC(=O)c1cccc(C)c1S2 | > 80 µM (inactive)

Second part, the compound after the results:

IC50 | Structure (SMILES)
> 80 µM (inactive) | CN1CCCCC1CNC(=O)c1ccc2c(c1)NC(=O)c1ccccc1S2 (configuration not stated)
> 80 µM (inactive) | CN1CCCC1CNC(=O)c1ccc2c(c1)NC(=O)c1ccccc1S2 (configuration not stated)
> 80 µM (inactive) | CCCN1CCC[C@@H]1CNC(=O)c1ccc2c(c1)NC(=O)c1ccccc1S2
> 80 µM (inactive) | CCN1CCCCC1CNC(=O)c1ccc2c(c1)NC(=O)c1ccccc1S2 (configuration not stated)
> 80 µM (inactive) | CCCCN1CCCC1CNC(=O)c1ccc2c(c1)NC(=O)c1ccccc1S2 (configuration not stated)
> 80 µM (inactive) | CCCCCCN1CCCC1CNC(=O)c1ccc2c(c1)NC(=O)c1ccccc1S2 (configuration not stated)
> 80 µM (inactive) | CCCN1CCCCC1CNC(=O)c1ccc2c(c1)NC(=O)c1ccccc1S2 (configuration not stated)
> 80 µM (inactive) | CCN1CCC[C@@H]1CNC(=O)c1ccc2c(c1)NC(=O)c1cc(C)ccc1S2
